Compound activity (PubChem BioAssay)
LMPTP inh = LMPTP (human) inhibition; 360,000 tested, 0.22% active; recombinant LMPTP-A, OMFP fluorogenic substrate, fluorescence intensity; inhibition, % at 20 µM; P24666;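 active = compounds that cut the enzyme signal by at least half of the control window in the single-dose screen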;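 note: plate controls were DMSO wells with enzyme plus substrate for no effect and substrate without enzyme for full effect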
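Test system: LMPTP-A phosphatase enzyme; input: 0.625 nM LMPTP-A final; reagent: OMFP substrate, 400 µM final; compound dosing: 20 µM single dose, 3% DMSO; incubation: 50 min dark incubation at room temperature; measured by: endpoint fluorescence intensity from OMFP dephosphorylation; measure: % inhibition relative to no-enzyme and uninhibited control wells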
STEP block = blocks human striatal-enriched tyrosine phosphatase; P54829; 360,000 tested, 0.25% active; inhibition, % at 20 µM; recombinant STEP, OMFP fluorogenic substrate, fluorescence;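 active = inhibition at 20 µM, scaled per plate between control wells, above about 37%, limit read from the data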;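 note: 0% = DMSO with enzyme and substrate and 100% = substrate only without enzyme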
Target sequence (P54829 whole entry, looked up): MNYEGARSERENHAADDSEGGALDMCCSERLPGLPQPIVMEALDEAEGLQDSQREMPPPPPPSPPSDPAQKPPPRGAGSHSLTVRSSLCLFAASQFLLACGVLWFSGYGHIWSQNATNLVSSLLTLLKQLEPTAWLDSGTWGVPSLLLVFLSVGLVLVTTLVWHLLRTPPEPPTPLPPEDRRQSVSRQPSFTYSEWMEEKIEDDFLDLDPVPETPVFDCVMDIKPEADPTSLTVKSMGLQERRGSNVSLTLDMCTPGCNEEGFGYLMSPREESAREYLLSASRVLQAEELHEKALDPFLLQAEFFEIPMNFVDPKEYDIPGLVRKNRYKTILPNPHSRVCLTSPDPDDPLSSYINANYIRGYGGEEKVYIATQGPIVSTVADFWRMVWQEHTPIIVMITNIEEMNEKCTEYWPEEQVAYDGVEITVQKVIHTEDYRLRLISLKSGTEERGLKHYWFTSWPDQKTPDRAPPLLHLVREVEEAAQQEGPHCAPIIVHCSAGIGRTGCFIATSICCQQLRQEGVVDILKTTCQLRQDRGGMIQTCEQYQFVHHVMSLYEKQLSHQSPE
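material = STEP tyrosine phosphatase | reagent = fluorogenic phosphatase substrate OMFP at 25 µM final | doses = single compound dose of 20 µM, 1% DMSO final | schedule = 20 min reaction, room temperature, in the dark | measured by = fluorescence, 480/540 nm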
SUMO1-SIM PPI = SUMO1-SIM interaction modulation | P63165 | SUMO1 binding to a labelled peptide, TR-FRET, 1 h | inhibition, % at 20 µM | 360,000 tested, 0.33% active | AID 602429; in the data active = inhibition above about 37%
Target sequence (P63165 whole entry, looked up): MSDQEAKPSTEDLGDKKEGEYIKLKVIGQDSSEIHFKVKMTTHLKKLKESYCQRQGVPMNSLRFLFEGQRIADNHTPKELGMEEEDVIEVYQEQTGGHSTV
DNMT1 inh = blocks human DNA methyltransferase DNMT1; P26358; DNMT1 molecular beacon, Hinp1I cleavage, fluorescence; inhibition (reported as % activation of signal), % at 10 µM; 360,000 tested, 0.83% active; AID 588458; in the data active = inhibition above about 50%
Scp1 inh = blocks human Scp-1 phosphatase activity. Recombinant Scp1, phosphopeptide, malachite green phosphate absorbance. inhibition, % at 20 µM. 340,000 tested, 0.88% active. AID 493091;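 active = inhibition above about 50% at 20 µM, limit read from the data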;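 note: plate controls were DMSO wells with enzyme for no effect and wells lacking enzyme for full effect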
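Incubation: 45 min enzyme reaction at room temperature / System: truncated SCP-1 phosphatase (76-261aa) / Reagent: Phospho 17-mer peptide substrate / Buffer or medium: Acidic Tris acetate buffer with magnesium and detergent / Signal: absorbance at 630 nm / Doses: one concentration, 20 µM, with 1.0% DMSO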
Scp1 confirm = confirmation of human Scp-1 phosphatase inhibitors; shares compounds with Scp1 inh; inhibition, % at 20 µM; 2,500 tested, 61% active; recombinant SCP-1 catalytic domain, phosphate release, malachite green absorbance;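 note: plate controls were DMSO with enzyme for no effect and buffer wells lacking enzyme for full effect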
Scp-1 MG ctr = counter-screen for Scp-1 inhibitors: colorimetric interference | Colorimetric interference counterscreen, malachite green absorbance 630 nm | AID 540313 | shares compounds with Scp1 inh | apparent inhibition (interference), % at 20 µM | 2,500 tested, under 10 active;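 note: compounds added after enzyme reaction finished so only phosphate colour detection is probed; plate controls were DMSO wells with completed Scp-1 reaction for no effect and substrate wells lacking enzyme for full effect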
Scp1 DSF = Scp-1 (human) binding by thermal shift; Recombinant SCP1, Sypro Orange thermal shift Tm; shares compounds with Scp1 inh; thermal shift relative to vanadate control, % at 40 µM; 1,500 tested, 25% active; AID 540329;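 active = substances whose mean melting-temperature shift, as a percentage of the reference inhibitor's shift, reaches about 5.3%, limit read from the data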;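 note: 0% = Tm of DMSO wells and 100% = Tm with sodium orthovanadate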
Starred values were filed as active, the others as inactive; · = no result shown. The list is not random: actives were taken first. Their share in the collection is about 1.8%.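 Rule for the calls, unless noted: active = inhibition of at least 30% at 20 µM; inactive = the rest.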

SMILES	LMPTP inh	STEP block	SUMO1-SIM PPI	DNMT1 inh	Scp1 inh	Scp1 confirm	Scp-1 MG ctr	Scp1 DSF
NNc1nccc(Nc2ccccc2C(=O)O)n1	20	0	27	2	66*	65*	-7	0
Cc1ccccc1NC(=O)CSc1n[nH]c(-c2ccccn2)n1	0	-1	5	1	63*	-20	-19	·
CC(C(=O)NC1CCCC1)n1c(-c2ccncc2)nc2ccccc21 (configuration not stated)	1	·	-6	·	·	·	·	·
CC(=O)Nc1ccc(-c2nc3cc(Cl)ccc3o2)cc1	19	4	13	-6	62*	·	·	·
COC1CC(NC(C)=O)C(OC(=O)c2ccccc2)C(CBr)O1 (configuration not stated)	-5	0	-47	-4	·	·	·	·
COc1ccc(/C=C/c2ccc3ccccc3[n+]2C)cc1OC	2	0	-30	-2	99*	4	-6	·
Cc1ccc(C(=O)OCC(=O)c2ccccc2)cc1	0	2	2	2	-9	·	·	·
COCCN1C(=O)COc2ccccc2C1C(=O)NC(C)(C)C (configuration not stated)	-2	·	2	·	·	·	·	·
CC(=O)c1ccc(C(=O)Nc2nnc(-c3ccc(Cl)cc3)o2)cc1	7	6	16	2	54*	43*	-17	2
COc1cccc(/C=C/C(=O)OCC(=O)Nc2cccc(S(=O)(=O)NC3=NCCCCC3)c2)c1	1	-1	3	-2	5	·	·	·
CCNC(=O)C1(C)CCCN(C(=O)c2nc(C)oc2C)C1 (configuration not stated)	0	-2	-3	1	·	·	·	·
CC(=O)NCCOc1nc(N2CCCCC2)nc(N2CCCCC2)n1	0	0	7	2	-3	·	·	·
Cc1[nH]c2ccccc2c1N=Nc1cc(C(=O)O)cc(C(=O)O)c1	1	4	-14	4	52*	-7	-19	·
COc1ccc(-n2c(Cc3cccn3C)nnc2SCC(=O)NCc2ccc(F)cc2)cc1	0	-3	6	0	90*	-2	-8	·
O=C(/C=C/c1ccccc1Cl)N1CCOCC1	0	-1	1	1	-6	·	·	·
CCc1nnc(NC(=O)CCC(=O)N2CCN(C3c4ccccc4-c4ccccc43)CC2)s1	0	1	-5	-2	72*	-21	-12	·
COc1ccc2cc3cc(C(=O)NCc4ccco4)oc3nc2c1	0	3	-6	5	61*	56*	-13	-13
CC(=O)c1ccc(NC(=O)CN2C(=O)COc3ccc(S(=O)(=O)N4CCCC4)cc32)cc1	-1	-2	3	3	69*	47*	-8	12*
COCCN(C(=O)C1CCN(C(=O)c2ccccc2C)CC1)c1c(N)n(CC(C)C)c(=O)[nH]c1=O	-2	-4	1	6	63*	77*	-17	-1
[O-][n+]1cccc2c(Br)cc(Br)c(O)c21	5	5	8	-8	2	·	·	·
CCOC(=O)C1=C(COC(=O)COc2ccccc2C(C)C)NC(=O)NC1C (configuration not stated)	2	-3	-3	0	-4	·	·	·
N#Cc1ccsc1NC(=O)CCS(=O)(=O)c1ccccc1	0	-1	8	1	10	·	·	·
O=C(CCCCCNC(=O)c1ccccc1)N/N=C/c1ccco1	0	0	-4	19	52*	32*	-11	-11
CCN1C(=O)C(=O)N(CC(=O)N(C)CC(=O)Nc2ccccc2Cl)C1=O	-1	-1	-2	0	-1	-5	-11	·
CCOc1ccc(N2CC(C(=O)Nc3cccc(S(=O)(=O)NC4=NCCC4)c3)CC2=O)cc1 (configuration not stated)	-1	-3	5	-3	-13	·	·	·
SMILES	LMPTP inh	STEP block	SUMO1-SIM PPI	DNMT1 inh	Scp1 inh	Scp1 confirm	Scp-1 MG ctr	Scp1 DSF
Cc1noc(C)c1NC(=O)N(C)C[C@@H]1Oc2c(NC(=O)c3ccncc3)cccc2C(=O)N([C@H](C)CO)C[C@@H]1C	-2	-3	3	3	94*	66*	-13	-27
CC(C)CC1Nc2ccc(C(=O)NCc3ccc4c(c3)OCO4)cc2NC1=O (configuration not stated)	1	0	-5	-1	-10	-5	-2	·
N#C/C(=C/c1ccc(-c2ccc(C(=O)O)c(Cl)c2)o1)C(=O)NCC1CCCO1 (configuration not stated)	-2	0	-4	11	106*	55*	-13	-12
O=C(CSc1nc2sc3c(c2c(=O)n1-c1ccccc1)CCCC3)N/N=C/c1ccccc1C(=O)O	1	76*	5	5	78*	49*	-8	-5
O=C(NCC1CCCO1)c1cccc(F)c1 (configuration not stated)	-2	-3	1	2	4	·	·	·
O=C(NC1CCCCC1)C(c1ccccc1)n1c(=O)c(-c2ccco2)nc2ccccc21 (configuration not stated)	2	·	-2	·	·	·	·	·
COc1ccc(N2CCN(C(CNC(C)=O)c3ccc4c(c3)OCO4)CC2)cc1 (configuration not stated)	-2	0	-2	1	6	·	·	·
Cc1ccc(S(=O)(=O)N2CCN(C(=O)/C=C/c3ccco3)CC2)cc1	3	3	-8	38	71*	71*	-4	-4
NC(=O)CC(NC(=O)Cc1cccc2ccccc12)c1ccc(NCC2CC2)c([N+](=O)[O-])c1 (configuration not stated)	2	2	-7	32	1	·	·	·
COc1cccc(C(CNc2ccc(S(=O)(=O)N3CCN(C)CC3)cc2[N+](=O)[O-])N(C)C)c1 (configuration not stated)	0	-1	-39	-1	-7	·	·	·
Cn1nc(C(=O)Nc2ccc(-n3cnnn3)cc2)c2ccccc2c1=O	1	3	2	-2	99*	70*	-11	-27
COC(CNC(=O)Cn1nc(Cc2ccncc2)c2ccccc2c1=O)OC	-2	1	-3	-1	5	·	·	·
Cc1ccc(C(=O)OCc2cc(=O)n3ccsc3n2)s1	0	-5	29	2	-7	·	·	·
CC(C)NC(=O)c1ccc(C(C)C)cc1	0	-3	-7	-2	-4	·	·	·
CCOC(=O)CN1C(=O)N[C@H](c2ccc(Br)cc2)C(C(C)=O)=C1C	-2	-4	-5	-1	76*	18	1	·
Cc1cccn2c(=O)c3cc(C(=O)NC4CCS(=O)(=O)C4)n(Cc4ccccc4)c3nc12 (configuration not stated)	2	-2	-21	0	-3	·	·	·
C[N+](C)(C)C(Cc1ccccc1)C(=O)[O-] (configuration not stated)	-1	-2	5	2	10	·	·	·
